Converted amounts (≈) assume the structure as drawn.
Key:
Format in all cases: functional
Enterococcus faecium = assay: Antibacterial activity against Enterococcus faecium 7130724 by broth microdilution method
Enterococcus faecalis = assay: Antibacterial activity against Enterococcus faecalis ATCC 29212 by broth microdilution method
Procedure, shortened: (§1)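 Broth microdilution MICs were run per CLSI M07-A8 (2009). The strain panel included C. difficile ATCC 43255, E. faecalis ATCC 29212 and S. pyogenes ATCC BAA-595.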

Staphylococcus aureus = assay: Antibacterial activity against Staphylococcus aureus A4.018 by broth microdilution method
Streptococcus pyogenes = assay: Antibacterial activity against Streptococcus pyogenes ATCC BAA-595 by broth microdilution method; procedure, shortened: as §1
[1] = Antibacterial activity against Clostridium difficile ATCC 43255 by broth microdilution method; settings: Clostridioides difficile; procedure, shortened: as §1
Escherichia coli = assay: Inhibition of protein synthesis in Escherichia coli S30 extract at 2 uM after 75 mins by luciferase based luminescence assay relative to GE2270A

Compound | MIC (Enterococcus faecium) [µg/mL] | MIC (Enterococcus faecalis) [µg/mL] | MIC (Staphylococcus aureus) [µg/mL] | MIC (Streptococcus pyogenes) [µg/mL] | MIC [1] [µg/mL] | inhibition at 2 µM (Escherichia coli) [%]
CNC(=O)C[C@@H]1NC(=O)c2csc(n2)-c2ccc(-c3nc(N(CCOCC(=O)O)C(=O)O[C@H]4CC[C@H](C(=O)O)CC4)cs3)nc2-c2csc(n2)-c2csc(n2)[C@H]([C@@H](O)c2ccccc2)NC(=O)CNC(=O)c2nc(sc2COC)[C@H](C(C)C)NC(=O)c2nc1sc2C | 2 (≈ 1.46 µM) | 2 (≈ 1.46 µM) | 4 (≈ 2.92 µM) | 4 (≈ 2.92 µM) | 0.125 (≈ 0.0913 µM) | 67
CNC(=O)C[C@@H]1NC(=O)c2csc(n2)-c2ccc(-c3nc(N(C)C(=O)CCCC(=O)O)cs3)nc2-c2csc(n2)-c2csc(n2)[C@H]([C@@H](O)c2ccccc2)NC(=O)CNC(=O)c2nc(sc2COC)[C@H](C(C)C)NC(=O)c2nc1sc2C | 4 (≈ 3.27 µM) | 2 (≈ 1.63 µM) | 2 (≈ 1.63 µM) | > 64 |  | 30
CNC(=O)C[C@@H]1NC(=O)c2csc(n2)-c2ccc(-c3nc(N(C/C=C/C(=O)O)C(=O)O[C@H]4CC[C@H](C(=O)O)CC4)cs3)nc2-c2csc(n2)-c2csc(n2)[C@H]([C@@H](O)c2ccccc2)NC(=O)CNC(=O)c2nc(sc2COC)[C@H](C(C)C)NC(=O)c2nc1sc2C | 0.5 (≈ 0.37 µM) | 0.25 (≈ 0.185 µM) | 0.5 (≈ 0.37 µM) | 2 (≈ 1.48 µM) | 0.03 (≈ 0.0222 µM) | 67
CNC(=O)C[C@@H]1NC(=O)c2csc(n2)-c2ccc(-c3nc(NC(=O)CC[C@@H](CC(=O)O)C(=O)O)cs3)nc2-c2csc(n2)-c2csc(n2)[C@H]([C@@H](O)c2ccccc2)NC(=O)CNC(=O)c2nc(sc2COC)[C@H](C(C)C)NC(=O)c2nc1sc2C | 32 (≈ 25.2 µM) | 16 (≈ 12.6 µM) | 32 (≈ 25.2 µM) | > 32 | 4 (≈ 3.15 µM) | 30
CNC(=O)C[C@@H]1NC(=O)c2csc(n2)-c2ccc(-c3nc(N(CCCCC(=O)O)C(=O)OC(CCCCC(=O)O)CCC(=O)O)cs3)nc2-c2csc(n2)-c2csc(n2)[C@H]([C@@H](O)c2ccccc2)NC(=O)CNC(=O)c2nc(sc2COC)[C@H](C(C)C)NC(=O)c2nc1sc2C (some centres undefined) | 32 (≈ 22.4 µM) | 16 (≈ 11.2 µM) | 32 (≈ 22.4 µM) | > 32 | 2 (≈ 1.4 µM) | 50
CNC(=O)C[C@@H]1NC(=O)c2csc(n2)-c2ccc(-c3nc(N(CCCCC(=O)O)C(=O)C[C@H]4CC[C@H](C(=O)O)CC4)cs3)nc2-c2csc(n2)-c2csc(n2)[C@H]([C@@H](O)c2ccccc2)NC(=O)CNC(=O)c2nc(sc2COC)[C@H](C(C)C)NC(=O)c2nc1sc2C | > 32 | 8 (≈ 5.86 µM) | 4 (≈ 2.93 µM) | 32 (≈ 23.4 µM) | 0.25 (≈ 0.183 µM) | 30
CNC(=O)C[C@@H]1NC(=O)c2csc(n2)-c2ccc(-c3nc(N(CCCC(CCCCCCC(=O)O)C(=O)O)C(=O)O[C@H]4CC[C@H](C(=O)O)CC4)cs3)nc2-c2csc(n2)-c2csc(n2)[C@H]([C@@H](O)c2ccccc2)NC(=O)CNC(=O)c2nc(sc2COC)[C@H](C(C)C)NC(=O)c2nc1sc2C (some centres undefined) | 0.5 (≈ 0.334 µM) | 0.25 (≈ 0.167 µM) | 1 (≈ 0.669 µM) | 1 (≈ 0.669 µM) | 0.06 (≈ 0.0401 µM) | 50
CNC(=O)C[C@@H]1NC(=O)c2csc(n2)-c2ccc(-c3nc(N(CCCCC(=O)O)C(=O)[C@H]4CC[C@H]4C(=O)O)cs3)nc2-c2csc(n2)-c2csc(n2)[C@H]([C@@H](O)c2ccccc2)NC(=O)CNC(=O)c2nc(sc2COC)[C@H](C(C)C)NC(=O)c2nc1sc2C | 32 (≈ 24.2 µM) | 16 (≈ 12.1 µM) | 32 (≈ 24.2 µM) | > 32 | 4 (≈ 3.02 µM) | 30
CNC(=O)C[C@@H]1NC(=O)c2csc(n2)-c2ccc(-c3nc(N(CCCCC(=O)O)C(=O)O[C@H]4CC[C@](CCCCC(=O)O)(C(=O)O)CC4)cs3)nc2-c2csc(n2)-c2csc(n2)[C@H]([C@@H](O)c2ccccc2)NC(=O)CNC(=O)c2nc(sc2COC)[C@H](C(C)C)NC(=O)c2nc1sc2C | 1 (≈ 0.682 µM) | 0.5 (≈ 0.341 µM) | 1 (≈ 0.682 µM) | 4 (≈ 2.73 µM) | 0.03 (≈ 0.0205 µM) | 50
CNC(=O)C[C@@H]1NC(=O)c2csc(n2)-c2ccc(-c3nc(N(CCCCC(=O)O)C(=O)[C@H]4CC[C@H](C(=O)O)CC4)cs3)nc2-c2csc(n2)-c2csc(n2)[C@H]([C@@H](O)c2ccccc2)NC(=O)CNC(=O)c2nc(sc2COC)[C@H](C(C)C)NC(=O)c2nc1sc2C | > 32 | 32 (≈ 23.7 µM) | 16 (≈ 11.8 µM) | > 32 | 2 (≈ 1.48 µM) | 30
CNC(=O)C[C@@H]1NC(=O)c2csc(n2)-c2ccc(-c3nc(N(CCCCC(=O)O)C(=O)OCCC(CCCCC(=O)O)C(=O)O)cs3)nc2-c2csc(n2)-c2csc(n2)[C@H]([C@@H](O)c2ccccc2)NC(=O)CNC(=O)c2nc(sc2COC)[C@H](C(C)C)NC(=O)c2nc1sc2C (some centres undefined) | 16 (≈ 11.2 µM) | 8 (≈ 5.61 µM) | 16 (≈ 11.2 µM) | 32 (≈ 22.4 µM) | 0.5 (≈ 0.35 µM) | 50
CNC(=O)C[C@@H]1NC(=O)c2csc(n2)-c2ccc(-c3nc(NC(=O)N4C[C@H](CCC(=O)O)C[C@H](CCC(=O)O)C4)cs3)nc2-c2csc(n2)-c2csc(n2)[C@H]([C@@H](O)c2ccccc2)NC(=O)CNC(=O)c2nc(sc2COC)[C@H](C(C)C)NC(=O)c2nc1sc2C | 4 (≈ 2.96 µM) | 2 (≈ 1.48 µM) | 4 (≈ 2.96 µM) | 4 (≈ 2.96 µM) | 0.25 (≈ 0.185 µM) | 30
CNC(=O)C[C@@H]1NC(=O)c2csc(n2)-c2ccc(-c3nc(N(CCCC(=O)O)C(=O)c4ccc(C(=O)O)cn4)cs3)nc2-c2csc(n2)-c2csc(n2)[C@H]([C@@H](O)c2ccccc2)NC(=O)CNC(=O)c2nc(sc2COC)[C@H](C(C)C)NC(=O)c2nc1sc2C | 32 (≈ 24 µM) | 16 (≈ 12 µM) | 32 (≈ 24 µM) | > 32 | 4 (≈ 3 µM) | 30
CNC(=O)C[C@@H]1NC(=O)c2csc(n2)-c2ccc(-c3nc(N(CC(CC(=O)O)OC)C(=O)O[C@H]4CC[C@H](C(=O)O)CC4)cs3)nc2-c2csc(n2)-c2csc(n2)[C@H]([C@@H](O)c2ccccc2)NC(=O)CNC(=O)c2nc(sc2COC)[C@H](C(C)C)NC(=O)c2nc1sc2C (some centres undefined) | 1 (≈ 0.723 µM) | 1 (≈ 0.723 µM) | 1 (≈ 0.723 µM) | 4 (≈ 2.89 µM) | 0.06 (≈ 0.0434 µM) | 67
CNC(=O)C[C@@H]1NC(=O)c2csc(n2)-c2ccc(-c3nc(N(CCCCC(=O)O)C(=O)OCC(CCCCC(=O)O)CC(=O)O)cs3)nc2-c2csc(n2)-c2csc(n2)[C@H]([C@@H](O)c2ccccc2)NC(=O)CNC(=O)c2nc(sc2COC)[C@H](C(C)C)NC(=O)c2nc1sc2C (some centres undefined) | 8 (≈ 5.61 µM) | 8 (≈ 5.61 µM) | 8 (≈ 5.61 µM) | 32 (≈ 22.4 µM) | 1 (≈ 0.701 µM) | 50
CNC(=O)C[C@@H]1NC(=O)c2csc(n2)-c2ccc(-c3nc(N(CCCCC(=O)O)C(=O)O[C@]4(CCCCC(=O)O)CC[C@@H](C(=O)O)CC4)cs3)nc2-c2csc(n2)-c2csc(n2)[C@H]([C@@H](O)c2ccccc2)NC(=O)CNC(=O)c2nc(sc2COC)[C@H](C(C)C)NC(=O)c2nc1sc2C | 8 (≈ 5.45 µM) | 4 (≈ 2.73 µM) | 8 (≈ 5.45 µM) | 16 (≈ 10.9 µM) |  | 50
